Source: PubChem (several laboratories)
The list is not random: actives were taken first. Their share in the collection is about 4.1%.
KCNQ1 pot = potentiators or activators of KCNQ1 channel, primary screen, cell-based, thallium flux, high-throughput; 0.35% of 310,000 active; CHO-K1 KCNQ1, thallium flux FluxOR fluorescence; stronger effect = higher value; Potassium voltage-gated channel subfamily KQT member 1 (Homo sapiens), P51787; B-score at 10 µM;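 active = fluorescence ratio B-score, a plate-corrected score, at least three library SD, with initial intensity B-score within 5 SD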
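Doses: Single concentration per compound, DMSO matched to controls | Test system: KCNQ1-transfected CHO-K1 cells | Timing: 90 min dye loading and 20 min compound exposure, both at room temperature | Measured by: Kinetic FluxOR thallium fluorescence, 10-s 1-Hz baseline, 110-s post-stimulus read | Medium: Assay buffer with matched DMSO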
hERG rescue = hERG rescue from dofetilide block, primary screen, cell-based, CHO-hERG, FluxOR thallium flux, dofetilide IC70. Voltage-gated inwardly rectifying potassium channel KCNH2 (Homo sapiens), Q12809. dofetilide IC70 present. activation (rescue from dofetilide block), less the hit threshold, % at 10 µM. 0.51% of 310,000 active. AID 1511, 2009;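 active = activation above the mean of controls blocked by dofetilide plus 5 SD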;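 note: thallium influx through hERG after potassium depolarization seen as dye fluorescence rise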
KCNK3 block = human KCNK3 channel inhibitors, primary screen, CHO cells, FluxOR thallium flux, B-score; Potassium channel subfamily K member 3 (Homo sapiens), O14649; FluxOR fluorescence; stronger effect = lower value; B-score at 10 µM; 0.84% of 340,000 active; AID 602410, 2012;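 active = B-score under library mean minus 4 SD, starting fluorescence ratio at most library mean plus 5 SD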;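 note: more negative B-score means stronger inhibition of thallium flux through KCNK3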
KCNQ1 block = inhibitors of human KCNQ1 channel, primary screen, cell-based, thallium flux, high-throughput. Potassium voltage-gated channel subfamily KQT member 1 (Homo sapiens), P51787. CHO-K1 KCNQ1, FluxOR thallium flux fluorescence; stronger effect = higher value. B-score at 10 µM. 1.3% of 310,000 active. AID 2642, 2010;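 active = compounds whose thallium flux B-score, printed positive for inhibition, exceeds three library SD while starting fluorescence stays within three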;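 note: channel opened by potassium depolarization with thallium stimulus after 20 min compound exposure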
KCNK9 inh = KCNK9 potassium channel inhibitors, primary screen, HEK293 cells, thallium flux | Potassium channel subfamily K member 9 (Homo sapiens), Q9NPC2 | FluxOR thallium flux fluorescence; stronger effect = lower value | B-score at 10 µM | 1.2% of 310,000 active;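 active = ratio B-score over 3 SD below the library mean, with starting fluorescence within 5 SD of its mean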;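 note: negative B-score means less thallium flux so channel inhibition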
Cl transport mod = KCC2 cotransporter modulators, thallium flux, primary screen, cell-based, HEK293 KCC2, FluoZin-2 fluorescence, MLSMR. Solute carrier family 12 member 5 (Homo sapiens), Q9H2X9. KCC2 cells, thallium flux FluoZin-2 fluorescence. B-score of Tl+ flux slope (higher = more flux/activation; lower = inhibition) at 10 µM. 2.2% of 190,000 active;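 active = thallium flux slope and its plate-corrected score both differing from the plate sample mean at a set confidence after two filtering rounds, in either direction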;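 note: slope of fluorescence scaled to starting intensity during 10 to 20 s after thallium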
Target sequence (Q9H2X9 whole entry, looked up): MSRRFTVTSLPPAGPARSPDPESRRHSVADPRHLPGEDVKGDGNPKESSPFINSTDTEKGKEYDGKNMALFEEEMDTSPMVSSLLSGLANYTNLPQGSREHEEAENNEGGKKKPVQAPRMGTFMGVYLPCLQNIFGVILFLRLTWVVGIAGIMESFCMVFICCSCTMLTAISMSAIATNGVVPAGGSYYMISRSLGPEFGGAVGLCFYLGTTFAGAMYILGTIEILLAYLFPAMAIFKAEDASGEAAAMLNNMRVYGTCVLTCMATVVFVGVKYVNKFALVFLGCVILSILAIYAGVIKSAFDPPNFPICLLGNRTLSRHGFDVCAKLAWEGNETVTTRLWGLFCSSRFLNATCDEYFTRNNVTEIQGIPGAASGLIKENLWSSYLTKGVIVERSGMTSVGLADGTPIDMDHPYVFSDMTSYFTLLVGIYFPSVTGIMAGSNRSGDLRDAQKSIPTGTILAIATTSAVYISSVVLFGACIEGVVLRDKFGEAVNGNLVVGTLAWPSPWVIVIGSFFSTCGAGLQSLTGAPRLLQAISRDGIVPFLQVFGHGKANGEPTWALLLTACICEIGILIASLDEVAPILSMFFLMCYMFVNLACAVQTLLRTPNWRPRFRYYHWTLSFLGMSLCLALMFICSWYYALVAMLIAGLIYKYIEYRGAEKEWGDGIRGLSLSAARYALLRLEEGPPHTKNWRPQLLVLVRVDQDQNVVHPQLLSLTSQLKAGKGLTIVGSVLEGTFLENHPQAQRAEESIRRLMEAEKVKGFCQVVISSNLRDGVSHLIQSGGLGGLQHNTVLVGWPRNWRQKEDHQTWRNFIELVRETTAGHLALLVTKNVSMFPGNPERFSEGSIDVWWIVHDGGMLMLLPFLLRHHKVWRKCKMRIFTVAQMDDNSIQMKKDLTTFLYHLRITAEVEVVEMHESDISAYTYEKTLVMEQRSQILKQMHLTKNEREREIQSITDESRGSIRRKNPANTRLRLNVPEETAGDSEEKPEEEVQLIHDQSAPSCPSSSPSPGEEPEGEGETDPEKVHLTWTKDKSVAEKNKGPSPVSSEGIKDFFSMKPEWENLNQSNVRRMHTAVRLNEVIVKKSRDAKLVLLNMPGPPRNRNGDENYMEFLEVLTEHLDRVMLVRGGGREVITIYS
KCC2 sec1 = KCC2 modulators in sodium-free buffer, confirmation, cell-based, HEK293 KCC2, thallium flux, secondary assay | normalised thallium flux (F/F0 slope) at 10 µM | AID 1713, 2009 | shares compounds with Cl transport mod | 15% of 3,700 active | FluoZin2 fluorescence; stronger effect = higher value;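 active = thallium flux slope above the same plate's solvent-only control mean plus 3 SD; inconclusive = the two replicate wells disagree; inactive = no significant difference from solvent-only control wells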
KCC2 bumet counter = thallium flux persisting under bumetanide in KCC2 cells, confirmation, counter-screen for KCC2 modulator project, cell-based, HEK293 KCC2, FluoZin2, secondary assay 3. 49% of 3,700 active. normalized thallium flux at 10 µM. HEK293-KCC2 + bumetanide/ouabain; stronger effect = higher value. shares compounds with Cl transport mod;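 active = thallium entry rate above the same plate's blocked-transporter control wells by more than 3 SD; inconclusive = the two repeat wells disagree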;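 note: raw slope of fluorescence over initial fluorescence between 10 and 20 s after thallium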
KCC2 secondary2 = KCC2 modulators without ouabain present, confirmation, cell-based, HEK293 KCC2, thallium flux, FluoZin2, secondary assay 2. shares compounds with Cl transport mod. thallium flux FluoZin2 fluorescence; actives lie on both sides; F/F0 rise rate, 10–20 s post-thallium. normalized thallium flux at 10 µM. 23% of 3,700 active. AID 1715, 2009;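 active = thallium flux slope more than 3 SD above or below the plate's solvent-only control mean, mostly below; inconclusive = the two repeat wells disagreed; inactive = no significant shift from solvent-only controls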
HEK counter1 = thallium flux modulation in parental HEK cells, confirmation, counter-screen for KCC2 modulator project, cell-based, counterscreen 1. 46% of 3,700 active. thallium flux rate (normalised fluorescence) at 10 µM. shares compounds with Cl transport mod. AID 1716, 2009. HEK293 parental cells, thallium flux FluoZin2, ouabain; baseline-ratio fluorescence slope, 10–20 s after thallium;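 active = thallium flux rate significantly above the same plate's solvent-only control wells, beyond their mean plus 3 SD; inconclusive = the two replicate wells gave conflicting results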
KCC2 ouabain = KCC2 inhibitors and activators, ouabain retest, confirmation, HEK-KCC2 cells. AID 1717, 2009. shares compounds with Cl transport mod. HEK293-KCC2, thallium flux FluoZin2 fluorescence; bidirectional: low = inhibitor, high = activator. raw Tl+ flux slope (below DMSO = inhibition, above = activation) at 10 µM. 48% of 3,700 active;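 active = thallium flux slope beyond 3 SD from same-plate DMSO control mean in most replicates, usually higher, sometimes lower; inconclusive = repeat tests gave conflicting results; inactive = no significant difference from controls in most replicates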;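 note: slope of initial-normalized fluorescence between seconds 10 and 20 after thallium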
HEK counter2 = native HEK Tl+ uptake effects, second counter-screen – HEK cells, counterscreen 2, counter-screen for KCC2 modulator project, confirmation; thallium flux slope at 10 µM; shares compounds with Cl transport mod; HEK293 parental, thallium flux FluoZin-2 fluorescence slope; 33% of 3,700 active; AID 1718, 2009;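 active = thallium flux slope above the same plate's solvent-control mean plus 3 SD in both duplicate wells; inconclusive = duplicate wells that disagreed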;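 note: run without ouabain in cells lacking the KCC2 cotransporter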
A number is an active result; 0 = inactive; ? = inconclusive; - = no result given.

SMILES	KCNQ1 pot	hERG rescue	KCNK3 block	KCNQ1 block	KCNK9 inh	Cl transport mod	KCC2 sec1	KCC2 bumet counter	KCC2 secondary2	HEK counter1	KCC2 ouabain	HEK counter2
CCOC(=O)CNC(=O)C1COc2ccccc2O1 (configuration not stated)	0	0	0	0	0	0	-	-	-	-	-	-
CCOc1ccc(Nc2nc(NCCN3CCOCC3)nc(OC)n2)cc1	0	0	0	0	0	-	0	?	0	0	0	0
Brc1ccc2c(c1)CN1CCCC1=N2	0	0	0	0	0	-	-	-	-	-	-	-
Cn1c(SCC(=O)Nc2cc(Cl)cc(Cl)c2)nnc1-c1ccc2nonc2c1	0	0	0	0	0	0	-	-	-	-	-	-
Cc1sc2ncnc(N3CCC(C(=O)NNC(=O)c4ccc(Cl)cc4)CC3)c2c1C	0	0	0	0	0	-	-	-	-	-	-	-
CCN(CC)C(=O)Oc1ccc2c(c1)O/C(=C\c1ccco1)C2=O	0	0	0	0	0	-	-	-	-	-	-	-
Cc1c(NS(=O)(=O)c2ccc(NC(=O)CCC(=O)O)cc2)c(=O)n(-c2ccccc2)n1C	0	0	0	0	0	-	-	-	-	-	-	-
COc1ccc(C(=O)NC(=S)N2CCN(c3ccc([N+](=O)[O-])cc3)CC2)cc1	0	0	0	0	0	4.1	0	0.012	0	0.0096	0.029	0.011
Cc1ccc([N+](=O)[O-])cc1NC(=S)NC(=O)c1c(Cl)cnn1C	0	0	0	0	0	-	-	-	-	-	-	-
O=c1c(-c2cnn(-c3ccccc3)c2)coc2cc(O)ccc12	0	0	0	0	0	-4.06	0	0.00593	0.0258	0	?	0
C=CCNC(=O)C1CCN(c2c([N+](=O)[O-])cc(C(F)(F)F)cc2[N+](=O)[O-])CC1	0	0	0	0	0	-	0	0	0	0	0	?
O=C(Nc1nc(-c2nc3ccccc3s2)cs1)C1COc2ccccc2O1 (configuration not stated)	0	0	0	0	0	2.55	0	0.00832	0	?	0	0.0112
S=c1[nH]nc(COc2ccc(Cl)cc2)o1	0	0	0	0	0	-6.1	0	?	0.022	0	?	0
CCCCN1C(=O)NC(c2cccc([N+](=O)[O-])c2)C(C(=O)OCC)=C1C (configuration not stated)	0	0	0	0	0	-	-	-	-	-	-	-
CCOc1ccc(CN2CCN(Cc3cc4ccccc4[nH]3)CC2CCO)cc1 (configuration not stated)	0	0	0	0	0	0	-	-	-	-	-	-
O=C(COC(=O)Cc1ccc(S(=O)(=O)N2CCOCC2)s1)Nc1ccc([N+](=O)[O-])cc1	-	-	0	-	-	-	-	-	-	-	-	-
CC1(C)CC(=O)C2=C(C1)c1c(ccc3ccccc13)NC2c1cc([N+](=O)[O-])cc([N+](=O)[O-])c1O (configuration not stated)	0	0	0	0	0	-4.5	0	0	0.027	?	0.016	0
O=C(NC(=S)NCc1ccc2c(c1)OCO2)c1ccccc1	0	0	0	0	0	12	0	0.019	0	0.009	?	?
S=C(N=Nc1ccccc1)NNc1ccccc1	0	0	0	0	0	23	0	0.018	0.039	0.019	0.027	0.024
CC1CCN(C(=O)CCCl)c2ccccc21 (configuration not stated)	-	-	0	-	-	-	-	-	-	-	-	-
COc1ccccc1C(CNC(=O)c1cc(S(=O)(=O)N2CCOCC2)ccc1C)N1CCCC1 (configuration not stated)	-	-	0	-	-	-	-	-	-	-	-	-
Cc1ccc(OCc2n[nH]c(=S)n2C2CCCCC2)cc1	0	0	0	0	0	12.8	?	0.0429	0.0445	0.0265	0.0423	0.0298
Cc1c(NC(=O)CN2C(=O)c3ccccc3S2(=O)=O)c(=O)n(-c2ccccc2)n1C	0	0	0	0	0	3.4	0	0	0	0	0	?
CC(C)CC(=O)N/C(N)=N/c1nc2ccccc2o1	0	0	0	0	0	0	-	-	-	-	-	-
N#CCCSc1ccccc1NC(=O)c1cc(=O)c2ccccc2o1	0	0	0	0	0	-	-	-	-	-	-	-
SMILES	KCNQ1 pot	hERG rescue	KCNK3 block	KCNQ1 block	KCNK9 inh	Cl transport mod	KCC2 sec1	KCC2 bumet counter	KCC2 secondary2	HEK counter1	KCC2 ouabain	HEK counter2
Cc1ccc(Nc2nnc(SCc3cc(=O)n4ccsc4n3)s2)c(C)c1	0	0	0	0	0	-7.6	0	0	?	0	0.016	0
O=C(NCc1cccnc1)C(=O)NCC1OCCCN1S(=O)(=O)c1ccc(F)cc1 (configuration not stated)	0	0	0	0	0	-	-	-	-	-	-	-
O=C(NC1CCCCCC1)C1CCN(c2nc3ccccc3o2)CC1	0	0	0	0	0	-	0	0	?	0	0.018	0
CC(=O)CSc1ncnc2sc3c(c12)CCC3	0	0	0	0	0	7.05	0	0.0242	0	0.014	0.0216	0.0173
CN(c1ccccc1C(=O)Nc1ccc(S(=O)(=O)N2CCOCC2)cc1)S(C)(=O)=O	0	0	0	0	0	0	-	-	-	-	-	-
Cc1ccccc1Cc1c(C)nc2c(C(=O)NCc3ccc4c(c3)OCO4)cnn2c1C	0	0	0	0	0	0	-	-	-	-	-	-
COc1ccc(CNC(=S)Nc2cc(C)ccc2C)cc1	0	0	0	0	0	0	-	-	-	-	-	-
